Measured values published in PMC9476207 (ACS Omega, 2022).

Legend:
Type in all cases: cell-based, human
A549 cells [1] = assay: Reactive oxygen species; settings: 18f at 5, 3 and 1.5 μM, 48 h
In short: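 A549 cells (1 × 10^5, six-well) were grown 24 h, then exposed to test compound at 1.5, 3 and 5 μM for 48 h. 0.05% H2O2 positive control was added 1 h before the end. Cells were PBS-washed and loaded with DCFH-DA (10 mM as printed) for 30 min in the dark, rewashed, and viewed by inverted fluorescence microscopy.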

A549 cells [2] = assay: Apoptosis assay through DAPI staining; settings: 18f at 5, 3 and 1.5 μM, 48 h, paclitaxel positive control
A549 cells [3] = assay: Loss of mitochondrial membrane potential; settings: A549, 48 h
In short: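 A549 cells (1 × 10^5/mL/well, six-well plates) were treated for 48 h with 1.5, 3.0 or 5.0 μM test compound; paclitaxel served as positive control. After an ice-cold PBS wash, cells took up rhodamine-123 (final 0.2 mM) for 20–30 min in the dark in the incubator. Cells were washed again and fluorescence was assessed qualitatively by microscopy.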

CC(=O)O[C@H]1C(=O)[C@@]2(C)[C@H]([C@H](OC(=O)c3ccccc3)[C@]3(O)C[C@H](OC(=O)[C@H](O)[C@@H](NC(=O)c4ccccc4)c4ccccc4)C(C)=C1C3(C)C)[C@]1(OC(C)=O)CO[C@@H]1C[C@@H]2O [paclitaxel]
intracellular ROS (DCFDA fluorescence, qualitative) (A549 cells [1]): higher in the treated groups
nuclear morphological changes (DAPI staining) (A549 cells [2]): chromatin condensation, nuclear blebbing, and formation of apoptotic bodies
loss of mitochondrial membrane potential (rhodamine-123 fluorescence) (A549 cells [3]; 18f at 3.0 μM): quite similar
loss of mitochondrial membrane potential (rhodamine-123 fluorescence) (A549 cells [3]; 18f at 5 μM, paclitaxel at its IC50 doses): maximum loss in the mitochondrial membrane potential
